Results from ChEMBL document CHEMBL2021923, “Synthesis and antikinetoplastid activities of 3-substituted quinolinones derivatives” (Eur J Med Chem, 2012).

Tests used:
[1] = Cytotoxicity against mouse RAW264.7 cells assessed as cell survival at 100 uM after 24 hrs incubation by trypan blue exclusion method; assay type: cell-based; settings: read-out: Survival
Method in brief: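 RAW 264.7 mouse macrophages grown in DMEM with 10% heat-inactivated FBS, seeded at 5 × 10^4 cells/well, and held 24 h at 37 °C in 5% CO2. Medium was then replaced with fresh DMEM containing compound, followed by a further 24 h incubation. Cells were scraped off, stained with trypan blue and counted live on a hemocytometer. Viability is given as % of untreated cells (100%).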

[2] = tested on: Trypanosoma brucei brucei; experiment: Antikinetoplastid activity against Trypanosoma brucei brucei CMP by drug incubation infectivity test; assay type: functional; settings: read-out: MEC
Leishmania donovani [3] = experiment: Antikinetoplastid activity against Leishmania donovani MHOM/ET/67/HU3 promastigotes after 3 days incubation at 27 degC under dark condition and 5% CO2 atmosphere by MTT assay; assay type: functional, organism-based; settings: MHOM/ET/67/HU3, 72 h
Leishmania donovani [4] = experiment: Antikinetoplastid activity against Leishmania donovani MHOM/ET/67/HU3 amastigotes after 3 days incubation at 37 degC under dark condition and 5% CO2 atmosphere by SYBR green I dye based assay; assay type: functional, organism-based; settings: MHOM/ET/67/HU3, 72 h
Method in brief: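 Axenic amastigotes were obtained by diluting log-phase LV9 promastigotes into amastigote medium (M-199 with KCl, glucose, glutamine, trypticase peptone, haemin, 20% FBS; pH 5.5) and grown at 37 °C in 5% CO2. Parasites were exposed to the compounds for 72 h, then lysed. Growth was read by SYBR Green I DNA fluorescence against a parasite-density standard range, and the IC50 was derived.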

[5] = Cytotoxicity against human MCF7 cells assessed as cell survival at 100 uM after 72 hrs incubation by MTT assay; assay type: cell-based; settings: read-out: Survival
MCF7 = experiment: Cytotoxicity against human MCF7 cells assessed as cell viability after 72 hrs incubation by MTT assay; assay type: cell-based; settings: MCF7, 72 h

Row | SMILES | viability at 24 h, 100 µM [1] [%] | minimal effective concentration [2] [µM] | IC50 (Leishmania donovani [3]) [µM] | IC50 (Leishmania donovani [4]) [µM] | viability at 72 h, 100 µM [5] [%] | IC50 (MCF7) [µM]
1 | Cn1c(=O)cc(O)c2ccccc21 | 70 | > 200 | > 100 | – | – | –
2 | Cn1c(=O)c([N+](=O)[O-])c(O)c2ccccc21 | 80 | > 200 | > 100 | – | – | –
3 | Cc1ccc(S(=O)(=O)Oc2c([N+](=O)[O-])c(=O)n(C)c3ccccc23)cc1 | 100 | > 200 | 3 | 2 | – | –
4 | Cc1ccc(S(=O)(=O)Oc2c(N)c(=O)n(C)c3ccccc23)cc1 | – | 12.5 | 30 | – | 24 | –
5 | COc1ccc(C(=O)Nc2c(O)c3ccccc3n(C)c2=O)cc1 | – | > 200 | 11 | > 100 | 81 | –
6 | Cn1c(=O)c(NC(=O)c2ccc(F)cc2)c(O)c2ccccc21 | – | > 200 | > 100 | – | 74 | –
7 | COc1cc(C(=O)Nc2c(O)c3ccccc3n(C)c2=O)cc(OC)c1OC | – | > 200 | 3.5 | > 100 | 100 | –
8 | COc1cc(C(=O)Nc2c(O)c3ccccc3[nH]c2=O)cc(OC)c1OC | – | > 200 | > 100 | – | 76 | –
9 | Cn1c(=O)c(NC(=O)c2ccc3c(c2)C=CC(C)(C)O3)c(O)c2ccccc21 | – | > 200 | 53 | – | 100 | –
10 | Cn1c(=O)c(NC(=O)c2ccc3c(c2)CCC(C)(C)O3)c(O)c2ccccc21 | – | > 200 | 56 | – | 98 | –
11 | CCCC(=O)Nc1c(O)c2ccccc2n(C)c1=O | – | > 200 | 11 | 3 | 97 | –
12 | Cn1c(=O)c(NC(=O)CCCCCCCCCCOn2nnc3ccccc32)c(O)c2ccccc21 | – | 200 | 34 | – | 72 | –
13 | Cn1c(=O)c(NC(=O)c2cc3ccccc3[nH]2)c(O)c2ccccc21 | – | > 200 | > 100 | – | 107 | –
14 | COc1ccc(C(=O)Nc2c(OS(=O)(=O)c3ccc(C)cc3)c3ccccc3n(C)c2=O)cc1 | – | > 200 | 25 | – | 82 | –
15 | Cc1ccc(S(=O)(=O)Oc2c(NC(=O)c3ccc(F)cc3)c(=O)n(C)c3ccccc23)cc1 | – | > 200 | 49 | – | 57 | –
16 | COc1cc(C(=O)Nc2c(OS(=O)(=O)c3ccc(C)cc3)c3ccccc3n(C)c2=O)cc(OC)c1OC | – | > 200 | 41 | – | 84 | –
17 | COc1cc(C(=O)Nc2c(OS(=O)(=O)c3ccc(C)cc3)c3ccccc3[nH]c2=O)cc(OC)c1OC | – | > 200 | 18 | – | 55 | –
18 | Cc1ccc(S(=O)(=O)Oc2c(NC(=O)c3ccc4c(c3)C=CC(C)(C)O4)c(=O)n(C)c3ccccc23)cc1 | – | > 200 | 30 | – | 37 | –
19 | Cc1ccc(S(=O)(=O)Oc2c(NC(=O)c3ccc4c(c3)CCC(C)(C)O4)c(=O)n(C)c3ccccc23)cc1 | – | > 200 | 30 | – | 100 | –
20 | CCCC(=O)Nc1c(OS(=O)(=O)c2ccc(C)cc2)c2ccccc2n(C)c1=O | – | > 200 | 50 | – | 55 | –
21 | Cc1ccc(S(=O)(=O)Oc2c(NC(=O)CCCCCCCCCCOn3nnc4ccccc43)c(=O)n(C)c3ccccc23)cc1 | – | > 200 | 37 | – | 69 | –
22 | Cc1ccc(S(=O)(=O)Oc2c(NC(=O)c3cc4ccccc4[nH]3)c(=O)n(C)c3ccccc23)cc1 | – | > 200 | 42 | – | 50 | –
23 | COc1cc(C(=O)Nc2c(OS(=O)(=O)c3cccs3)c3ccccc3n(C)c2=O)cc(OC)c1OC | – | > 200 | 14 | – | 77 | –
24 | COc1ccc(C(=O)Nc2cc3ccccc3n(C)c2=O)cc1 | – | > 200 | > 100 | – | 89 | –
25 | COc1ccc(C(=O)Nc2cc3cc(Br)ccc3n(C)c2=O)cc1 | – | > 200 | > 100 | – | 20 | –
26 | COc1ccc(C(=O)Nc2cc3cc(OC)ccc3n(C)c2=O)cc1 | – | > 200 | > 100 | – | 22 | –
27 | CCCCNc1cc2ccccc2n(C)c1=O | – | > 200 | > 100 | – | 10 | 7
28 | O=[N+]([O-])c1c(O)nc2ccccc2c1O | 90 | > 200 | > 100 | – | – | –
29 | CCCCCCCCCCCCCCCCOP(=O)([O-])OCC[N+](C)(C)C [MILTEFOSINE] | 85 | – | – | 5 | – | –
30 | N=C(N)c1ccc(OCCCCCOc2ccc(C(=N)N)cc2)cc1 [PENTAMIDINE] | 75 | 5 | 2.84 | – | – | –
